Source: ChEMBL document CHEMBL3758103, “Anti-herpetic and anti-dengue activity of abietane ferruginol analogues synthesized from (+)-dehydroabietylamine” (Eur J Med Chem, 2016)
≈ marks a conversion by molar mass, not a printed value. Calls of active or inactive are those of the source. The calls are words filed in the database; no cut-off is given here.

Assays:
Fusarium oxysporum = assay: Antifungal activity against Fusarium oxysporum ATCC 48112 assessed as microbial growth inhibition after 48 hrs by microdilution assay; type: functional, organism-based
Procedure, shortened: (§1)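 Broth microdilution under CLSI M38-A with modifications, in duplicate, at final compound concentrations of 50–3.125 μg/mL. […] Values are the geometric mean of duplicate tests in three assays. Assay DMSO was 0.05%.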

Human alphaherpesvirus 2 [1] = assay: Antiviral activity against HHV-2 VR-734-G infected in African green monkey Vero cells assessed as reduction in plaque formation administered simultaneously with virus for 1 hr measured after 72 hrs by crystal violet staining technique; type: functional, organism-based
Procedure, shortened: (§2)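 Plaque reduction on Vero monolayers (2.5 × 10^4 cells/well) infected with 100 PFU/well. Pre-infection arm: virus–compound mixture added for 1 h at 37 °C, PBS wash, then CMC overlay. Post-infection arm: virus adsorbed 1 h, washed, then compound given in CMC. CMC was 1% for HHV-1, 0.75% for HHV-2 and 2% for DENV-2. Plates ran 72 h (HHV) or 8 days (DENV-2) before crystal violet staining. EC50 came from linear regression over ≥4 dilutions in quadruplicate.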

Human alphaherpesvirus 1 [2] = assay: Antiviral activity against HHV-1 CDC Atlanta infected in African green monkey Vero cells assessed as maximal non toxic concentration causing reduction of viral titer after 48 hrs by crystal violet staining assay; type: functional
Procedure, shortened: (§3)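 End-point titration on Vero monolayers (2.0 × 10^4 cells/well, ≥80% confluent) with 10 TCID50 virus. Virus–compound mixtures (6.25–50 μg/mL) in DMEM/2% FBS with CMC (1% for HHV-1, 0.5% for HHV-2) were held 15 min at room temperature. Incubation was 48 h (HHV-1) or 72 h (HHV-2) at 37 °C, then formaldehyde/crystal violet staining and plaque counting. Read-out is the viral titer reduction factor. Two experiments in quadruplicate.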

Jurkat [3] = assay: Selectivity index, ratio of IC50 for African green monkey Vero cells to IC50 for human Jurkat cells; type: functional
Procedure, shortened: (§4)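 SI calculated as Vero IC50 divided by HeLa, Jurkat or U937 IC50, all from the 48 h MTT assay.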

[4] = Selectivity index, ratio of IC50 for African green monkey vero cells to EC50 for DENV-2 compound administered post viral infection
Procedure, shortened: (§5)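 Antiviral SI calculated as Vero IC50 divided by the post-infection plaque-reduction EC50 for each virus on Vero cells.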

[5] = tested on: Trichophyton mentagrophytes; assay: Antifungal activity against Trichophyton mentagrophytes ATCC 24198 assessed as microbial growth inhibition after 6 days by microdilution assay; type: functional; conditions: ATCC 24198, 144 h; procedure, shortened: as §1
Candida albicans = assay: Antifungal activity against Candida albicans […] assessed as microbial growth inhibition after 24 hrs by microdilution assay; type: functional, organism-based
Procedure, shortened: (§6)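 Yeast microdilution by the AFST-EUCAST method at an inoculum of 1–5 × 10^5 CFU/mL, final compound concentrations 50–3.125 μg/mL, in duplicate. MIC is the lowest concentration giving 90% growth reduction after 24 h at 35 °C. Untreated inoculum served as negative control. Values are the geometric mean of duplicate tests in three assays.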

Human alphaherpesvirus 2 [6] = assay: Antiviral activity against HHV-2 VR-734-G infected in African green monkey Vero cells assessed as reduction in plaque formation administered post viral infection after 72 hrs by crystal violet staining technique; type: functional, organism-based; conditions: Human alphaherpesvirus 2, VR-734-G; procedure, shortened: as §2
dengue virus type 2 [7] = assay: Antiviral activity against DENV-2 New guinea infected in African green monkey Vero cells assessed as inhibition of virus-induced cytopathic effect after 3 days by crystal violet staining based inverted microscopic analysis relative to control; type: functional, organism-based
Jurkat [8] = assay: Cytotoxicity against human Jurkat cells assessed as cell growth inhibition after 48 hrs by MTT assay; type: functional, cell-based
Procedure, shortened: (§7)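 MTT assay. Vero and HeLa cells plated at 2.0 × 10^4/well and preincubated 24 h; Jurkat and U937 plated at 3.0 × 10^4/well. Compounds were applied 48 h at 37 °C, 5% CO2, with 0.05% DMSO. Absorbance read at 570 nm and IC50 taken by linear regression. Values are the geometric mean of two experiments in quadruplicate.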

Candida tropicalis = assay: Antifungal activity against Candida tropicalis ATCC 200956 assessed as microbial growth inhibition after 24 hrs by microdilution assay; type: functional, organism-based; procedure, shortened: as §6
Human alphaherpesvirus 2 [9] = assay: Antiviral activity against HHV-2 VR-734-G infected in African green monkey Vero cells assessed as maximal non toxic concentration causing reduction of viral titer after 72 hrs by crystal violet staining assay; type: functional; procedure, shortened: as §3
[10] = Cytotoxicity against human U937 cells assessed as cell growth inhibition after 48 hrs by MTT assay; type: functional, cell-based; conditions: U-937, 48 h; procedure, shortened: as §7
Trichophyton rubrum = assay: Antifungal activity against Trichophyton rubrum ATCC 28188 assessed as microbial growth inhibition after 6 days by microdilution assay; type: functional; conditions: ATCC 28188, 144 h; procedure, shortened: as §1
Human alphaherpesvirus 2 [11] = assay: Antiviral activity against HHV-2 VR-734-G infected in African green monkey Vero cells assessed as viral plaque size reduction at 20.8 uM after 72 hrs by crystal violet staining based inverted microscopic analysis relative to control; type: functional; design: scale not given: the % may be the effect or the level left
Procedure, shortened: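 Vero cells (2.5 × 10^4/well) infected with 100 PFU/well, with compound in CMC added 2 h after infection. Incubation was 72 h for HHV strains and 8 days for DENV-2, then formaldehyde/crystal violet staining. Twenty plaques per concentration per well were imaged and their areas […] measured against mock-treated controls. Two experiments in duplicate.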

Candida parapsilosis = assay: Antifungal activity against Candida parapsilosis ATCC 22019 assessed as microbial growth inhibition after 24 hrs by microdilution assay; type: functional, organism-based; procedure, shortened: as §6
Human alphaherpesvirus 1 [12] = assay: Antiviral activity against HHV1 CDC Atlanta infected in African green monkey Vero cells assessed as reduction of viral titer at maximal non-toxic concentration after 48 hrs by crystal violet staining assay relative to control; type: functional; procedure, shortened: as §3
[13] = Selectivity index, ratio of IC50 for African green monkey vero cells to EC50 for HHV-2 compound administered post viral infection; procedure, shortened: as §5
Vero [14] = assay: Cytotoxicity against African green monkey Vero cells assessed as inhibition of cell proliferation after 8 days; type: cell-based; conditions: Chlorocebus sabaeus, 192 h
Vero [15] = assay: Cytotoxicity against African green monkey Vero cells assessed as inhibition of cell proliferation after 72 hrs; type: cell-based; conditions: Chlorocebus sabaeus
Vero [16] = assay: Cytotoxicity against African green monkey Vero cells assessed as cell growth inhibition after 48 hrs by MTT assay; type: cell-based; conditions: Chlorocebus sabaeus; procedure, shortened: as §7
Vero [17] = assay: Selectivity index, ratio of IC50 for African green monkey Vero cells to IC50 for human U937 cells; type: functional; procedure, shortened: as §4
Human alphaherpesvirus 1 [18] = assay: Antiviral activity against HHV-1 CDC Atlanta infected in African green monkey Vero cells assessed as reduction in plaque formation administered simultaneously with virus for 1 hr measured after 72 hrs by crystal violet staining technique; type: functional, organism-based; procedure, shortened: as §2
Aspergillus fumigatus = assay: Antifungal activity against Aspergillus fumigatus ATCC 204305 assessed as microbial growth inhibition by microdilution assay; type: functional, organism-based; procedure, shortened: as §1
HeLa [19] = assay: Selectivity index, ratio of IC50 for African green monkey Vero cells to IC50 for human HeLa cells; type: functional; procedure, shortened: as §4
Aspergillus flavus = assay: Antifungal activity against Aspergillus flavus ATCC 204304 assessed as microbial growth inhibition by microdilution assay; type: functional, organism-based; procedure, shortened: as §1
HeLa [20] = assay: Cytotoxicity against human HeLa cells assessed as cell growth inhibition after 48 hrs by MTT assay; type: functional, cell-based; procedure, shortened: as §7
Human alphaherpesvirus 1 [21] = assay: Antiviral activity against HHV-1 CDC Atlanta infected in African green monkey Vero cells assessed as reduction in plaque formation administered post viral infection after 72 hrs by crystal violet staining technique; type: functional, organism-based; conditions: Human alphaherpesvirus 1, CDC Atlanta, Vero, 72 h; read-out: EC50; procedure, shortened: as §2
dengue virus type 2 [22] = assay: Antiviral activity against DENV-2 New guinea infected in African green monkey Vero cells assessed as reduction in plaque formation administered simultaneously with virus for 1 hr measured after 8 days by crystal violet staining technique; type: functional, organism-based; procedure, shortened: as §2
Human alphaherpesvirus 2 [23] = assay: Antiviral activity against HHV-2 VR-734-G infected in African green monkey Vero cells assessed as reduction of viral titer at maximal non-toxic concentration after 72 hrs by crystal violet staining assay relative to control; type: functional; procedure, shortened: as §3
dengue virus type 2 [24] = assay: Antiviral activity against DENV-2 New guinea infected in African green monkey Vero cells assessed as reduction in plaque formation administered post viral infection after 8 days by crystal violet staining technique; type: functional, organism-based; conditions: 192 h; procedure, shortened: as §2
[25] = Selectivity index, ratio of IC50 for African green monkey vero cells to EC50 for HHV-1 compound administered post viral infection; procedure, shortened: as §5
Aspergillus terreus = assay: Antifungal activity against Aspergillus terreus CDC 317 assessed as microbial growth inhibition by microdilution assay; type: functional, organism-based; procedure, shortened: as §1

CC(C)c1cc2c(cc1O)[C@@]1(C)CCC[C@@](C)(C=O)[C@@H]1CC2 [18-OXOFERRUGINOL]
Activity (Fusarium oxysporum): inactive | EC50 (Human alphaherpesvirus 2 [1]): Not Active | MNTD (Human alphaherpesvirus 1 [2]): inactive | Ratio IC50 (Jurkat [3]): 4.2 | Ratio IC50/EC50 [4]: 10.4 | MIC80 [5]: 83.3 µM (≈ 25 µg/mL) | Activity (Candida albicans): inactive | EC50 (Human alphaherpesvirus 2 [6]): 16.6 µM | Activity (dengue virus type 2 [7]): Active | IC50 (Jurkat [8]): 21.6 µM | Activity (Candida tropicalis): inactive | MNTD (Human alphaherpesvirus 2 [9]): 41.7 µM | IC50 [10]: 33.2 µM | MIC80 (Trichophyton rubrum): 41.7 µM (≈ 12.5 µg/mL) | Activity (Human alphaherpesvirus 2 [11]): 68.2% | Activity (Candida parapsilosis): inactive | fold change (FC) (Human alphaherpesvirus 1 [12]): inactive | Ratio IC50/EC50 [13]: 5.9 | IC50 (Vero [14]): 52.2 µM | IC50 (Vero [15]): 97.8 µM | IC50 (Vero [16]): 90.8 µM | Ratio IC50 (Vero [17]): 2.7 | EC50 (Human alphaherpesvirus 1 [18]): Not Active | Activity (Aspergillus fumigatus): inactive | Ratio IC50 (HeLa [19]): 1.5 | Activity (Aspergillus flavus): inactive | IC50 (HeLa [20]): 60 µM | EC50 (Human alphaherpesvirus 1 [21]): 19.6 µM | EC50 (dengue virus type 2 [22]): Not Active | fold change (FC) (Human alphaherpesvirus 2 [23]): 1000 | EC50 (dengue virus type 2 [24]): 5 µM | Ratio IC50/EC50 [25]: 4.9 | Activity (Aspergillus terreus): inactive
